An excerpt weighted towards active compounds, which were near 2% of everything screened.
MLLE-PAM2 inh = inhibitors of microRNA-mediated deadenylation, human PABP1 MLLE binding | P11940 | GST-MLLE / FITC-PAM2 fluorescence polarization | inhibition, % at 20 µM | 360,000 tested, 0.36% active | AID 588489; in the data active means inhibition above about 35%, passing the limit was not always enough;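 further: plate controls were DMSO wells with GST-MLLE for no effect and wells lacking GST-MLLE protein for full effect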
Target sequence (P11940 whole entry, looked up): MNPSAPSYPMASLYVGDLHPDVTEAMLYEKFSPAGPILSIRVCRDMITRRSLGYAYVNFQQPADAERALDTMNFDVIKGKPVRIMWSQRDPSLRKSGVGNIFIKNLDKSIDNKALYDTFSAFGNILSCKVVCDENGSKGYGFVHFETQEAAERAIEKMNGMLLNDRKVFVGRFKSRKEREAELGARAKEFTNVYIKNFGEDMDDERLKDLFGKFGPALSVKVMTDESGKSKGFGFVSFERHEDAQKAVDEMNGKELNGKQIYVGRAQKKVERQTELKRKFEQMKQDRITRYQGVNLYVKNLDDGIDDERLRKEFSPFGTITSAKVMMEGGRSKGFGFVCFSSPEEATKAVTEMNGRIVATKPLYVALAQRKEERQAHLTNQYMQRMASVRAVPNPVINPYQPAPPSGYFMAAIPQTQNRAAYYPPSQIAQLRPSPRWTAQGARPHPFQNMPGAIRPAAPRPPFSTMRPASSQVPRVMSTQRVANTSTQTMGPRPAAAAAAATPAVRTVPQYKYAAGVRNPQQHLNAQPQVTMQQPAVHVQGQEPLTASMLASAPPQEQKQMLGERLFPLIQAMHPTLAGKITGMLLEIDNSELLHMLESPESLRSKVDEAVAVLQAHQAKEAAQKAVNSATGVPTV
NS3 helicase inh = HCV NS3 helicase inhibition | inhibition, % at 10.9 µM | NS3 helicase DNA unwinding, Cy5 molecular beacon fluorescence | 290,000 tested, 0.56% active | AID 1800;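 active means inhibition above the mean of all tested compounds plus 3 SD, set per campaign, cut at about 35% in these data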;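 further: 0% = DMSO wells and 100% = thioflavine S control wells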
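test system = hepatitis C virus NS3 helicase domain fragment enzyme | reagent = annealed dual-labelled DNA beacon duplex, ATP-started | times = 1 h at 25 °C | detection = Cy5 fluorescence, 0 and 60 min reads | read-out basis = percent inhibition from t60/t0 fluorescence ratio | control set = DMSO and thioflavine S | replication = one well per compound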
DNA FID counter = counter-screen for HCV NS3 helicase inhibitors: DNA intercalator displacement; DNA fluorescent intercalator displacement, fluorescence; inhibition, % at 7.9 µM; 290,000 tested, 0.17% active; in the data active means inhibition above about 37%;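 further: 0% = vehicle and 100% = reference compound; higher means more ethidium bromide displaced from hairpin DNA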
eIF4H FP inh = inhibitors of RNA binding by human eIF4H. inhibition, % at 35 µM. eIF4H fluorescence polarization binding assay. Q15056. AID 2012. 290,000 tested, 0.94% active;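 further: calls also rest on retests at 20 µM and on dose response follow-up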
core dimer inh = HCV core protein dimerization inhibition | 300,000 tested, 0.33% active | AID 1899 | TR-FRET GST/Flag-core106 dimerization, 1536-well | inhibition, % at 5 µM;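 active means inhibition above the mean of all tested compounds plus 3 SD, set per screening campaign, cut at about 45% in these data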
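System – GST-tagged and Flag-tagged HCV core protein residues 1-106 · Repeats – one well for each compound · Technique – TR-FRET 671 and 617 nm emission · Doses – one concentration, 5 µM, in 0.5% DMSO · Times – 4 h, 22.5 °C incubation · Also added – Eu donor and XL665 acceptor anti-tag antibodies · Measure – percent inhibition of core106 dimerization signal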
PABP polyA inh = blocks human PABP binding to poly(A) RNA; 290,000 tested, 1% active; fluorescence polarization; inhibition, % at 35 µM; P11940;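 further: calls also rest on retests at 20 µM and on dose response follow-up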
* = called active by the depositor; ? = inconclusive; nt = no result shown; + = active, no number; ! = not confirmed by another sample. Unless noted, how the calls were made is not given here.

SMILES	MLLE-PAM2 inh	NS3 helicase inh	DNA FID counter	eIF4H FP inh	core dimer inh	PABP polyA inh
CCCN1CCN(C(=S)Nc2ccc3nc(N4CCN(CC)CC4)cc(C)c3c2)CC1	-74	3	50*	-7	2	-2
Cc1c(N)cc(N)cc1C(=O)O	0	16	-1	83*	-2	50*
C=CCn1c(-c2cccc(OC)c2)n[nH]c1=S	-20	6	-4	2.5*	-9	82*
CC(C)c1ccc(-c2c(C#N)c(N)nc(SCC(=O)N3CCCCCC3)c2C#N)cc1	nt	6	-2	4	11	20
COc1cc(C(=O)NCCC2=CCCCC2)ccc1OCc1c(C)noc1C	10	nt	nt	nt	nt	nt
Cn1c(N)c(C(=O)COC(=O)c2cc(-c3ccco3)nc3ccccc23)c(=O)n(Cc2ccccc2)c1=O	nt	12	-18	70	47*	-9
CC(C)CCn1c(COc2ccccc2)nn(CCC#N)c1=S	-99	-10	-22	-15	2	7
Brc1ccc(C2Nc3cccc4cccc(c34)N2)cc1	-5	nt	nt	nt	nt	nt
COc1ccc(NC(=O)COC(=O)CNS(=O)(=O)c2ccccc2)cc1OC	5	-2	7	-5	-5	-7
COc1nccnc1NS(=O)(=O)c1ccc(NC(=S)NC(=O)c2ccccc2)cc1	25	4	-20	0	4	6
CC(N=C1NS(=O)(=O)c2ccccc21)C(=O)N1CCc2ccccc2C1 (stereo unspecified)	-3	-9	-6	-8	-2	-7
COc1ccc(/C(O)=C2/C(=O)C(=O)N(CC3CCCO3)C2c2cccc(OC)c2)cc1 (stereo unspecified)	-13	12	-19	1	-2	2
N=C1S/C(=C\c2ccco2)C(=O)N1c1nccs1	7	24	-10	95*	-3	3.2*
COc1ccc(OC)c2sc(N(CCCN(C)C)C(=O)CCS(=O)(=O)c3ccccc3)nc12	43*	nt	nt	nt	-1	nt
NS(=O)(=O)c1ccc(NC(=S)Nc2ccc(S(=O)(=O)N3CCCC3)cc2)cc1	43*	2	-11	11	0	1
Cc1cccc(C)c1N1C(=O)[C@@H]2C(c3ccccc3Cl)=NO[C@@H]2C1=O	4	-1	-11	-1	1	0
O=C(NCCc1ccccc1)[C@@H]1CC=C[C@@H]2CCN(C3CCCCC3)C(=O)[C@@H]21	9	nt	nt	nt	4	nt
O=c1cc(-c2cc3ccccc3o2)c2cc(O)ccc2o1	0	12	2	80*	-1	60*
O=c1cc(-c2ccc(O)cc2)oc2c(-c3c(O)cc(O)c4c(=O)cc(-c5ccc(O)cc5)oc34)c(O)cc(O)c12	-7	nt	nt	nt	nt	nt
Cc1ccc(COC(=O)CN2C(=O)NC3(CCCCC3C)C2=O)cc1 (stereo unspecified)	-8	nt	nt	nt	nt	nt
O=C(c1ccccc1)c1ccc2nc(-c3ccco3)c(-c3ccco3)nc2c1	2	34	-18	96	47*	78
O=C1/C(=C/c2ccco2)Cc2ccccc21	-1	11	-5	80*	-13	+
O=C1CC(=O)N(Cc2ccco2)C(=S)N1	-118	22	-10	64*	2	84*
CC1=NN(c2ccccc2)C(=O)/C1=C/c1ccc(-c2ccc(C)c(C(=O)O)c2)o1	nt	nt	nt	nt	-11	nt
O=C(CN1CCOCC1)N1CCOCC1	1	nt	nt	nt	nt	nt
SMILES	MLLE-PAM2 inh	NS3 helicase inh	DNA FID counter	eIF4H FP inh	core dimer inh	PABP polyA inh
CCCc1cc(=O)oc2c(CN3CCCC3)c(O)c(Cl)cc12	32	10	-5	108*	4	116*
Cc1cc(Br)cn2c(Cc3cccc(F)c3)c(-c3ccc(Cl)cc3)nc12	-1	nt	nt	nt	nt	nt
Cc1ccc(S(=O)(=O)N2CCCCC2)cc1NC(=O)Cn1cnnn1	3	-3	0	-6	-1	10
O=c1cc(CSc2ccccc2)[nH]c2ccccc12	-6	-3	-6	-5	3	-12
Oc1c(Cl)cc(Cl)cc1Sc1cc(Cl)cc(Cl)c1O	nt	30	17	74*	28	+
Cc1ccc(Cl)c(NC(=O)COC(=O)c2nn(-c3ccccc3)cc2O)c1Cl	13	nt	nt	nt	nt	nt
CCC(C)c1ccc(NC(=O)COc2c(F)c(F)c(C(F)(F)F)c(F)c2F)cc1 (stereo unspecified)	-7	3	-12	+	-8	117*
COc1cccc(CN2C(=O)c3cccc(N)c3C2=O)c1	12	-1	-1	88*	2	5.5*
CC(C)(C)OC(=O)N1CCC(Cc2cc(-c3cccnc3)no2)(C(=O)O)CC1	-1	nt	nt	nt	5	nt
CC1(C)Cc2c(sc(NC(=O)c3ccc(C(=O)c4ccccc4)cc3)c2C#N)C(C)(C)N1	3	-85	38*	0	-8	-8
O=C1N=C(N2CCOCC2)SC1=Cc1ccco1	13	nt	nt	nt	nt	nt
O=C(CSc1n[nH]c(-c2ccccc2)n1)NC(=O)NCc1ccco1	-18	-2	-8	47*	20	60
O=c1c2ccccc2sn1-c1ccccc1	46*	4	-4	-4	-11	9
CCOC(=O)C1(CC2CC2)CCN(Cc2ccc(OC)cc2F)CC1	-7	-14	16	89*	6	76
COc1ccc(NC(=S)N(Cc2ccc(C(=O)O)cc2)Cc2ccc(OC)c(OC)c2)cc1	-10	4	-25	91*	8	+
FC(F)Oc1ccc(NC(=S)NCc2ccccc2)cc1	-24	-18	7	2	-4	26
Cc1ccc(C(=O)Nc2ccccc2N2CCCC2)cc1	-1	8	-10	83*	2	83*
CCCn1c(N)c(C(=O)CSc2nnc3ccccn23)c(=O)n(C)c1=O	7	nt	nt	nt	nt	nt
COCCNC(=O)C1(C)CCCN(Cc2ccc3ccccc3c2Br)C1 (stereo unspecified)	5	nt	nt	nt	nt	nt
Cc1ccc(S(=O)(=O)N2C[C@H]3C(=O)C[C@@H](c4ccccc4)N(S(=O)(=O)c4ccc(Br)cc4)[C@H]3C[C@H]2c2ccccc2)cc1	-1	nt	nt	nt	nt	nt
Cc1ccc(N=Cc2c(O)n(-c3ccc4c(c3)OCO4)c(=O)c3ccccc23)cc1	-4	19	-1	-15	62*	-1
Cc1cccc2cc(C3CC(c4ccco4)=NN3C(=O)CCC(=O)O)c(Cl)nc12 (stereo unspecified)	-9	11	-35	56*	1	7
COC(=O)C1=C(C)N=c2s/c(=C/c3ccoc3)c(=O)n2C1c1ccccc1 (stereo unspecified)	-115	13	-2	83*	1	105*
Cc1ccc(S(=O)(=O)N2CCOCC2)cc1NC(=O)Nc1ccc([N+](=O)[O-])cc1	13	nt	nt	nt	nt	nt
O=C(O)CC1c2ccccc2C=Cc2ccccc21	8	nt	nt	nt	4	nt
O=C(NC(=S)Nc1ccc(CN2CCOCC2)cc1)c1ccco1	29	1	-2	-2	-4	3
